In the library only some 1.1% were active in any assay of this set; here they are far more common.
Cneo AK release: causes C. neoformans cell lysis; actives 0.2% (n = 360,000); adenylate kinase release luminescence, 4 h; normalised: neutral wells 0, clomiphene wells 100; lysis activity, % at 15 µM; AID 651654;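 active = mean lysis activity across replicates of at least 80%, whatever share of replicates individually reach that level; inactive = mean lysis activity below 80%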
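Material – Cryptococcus neoformans yeast cells · Quantity – 5 × 10^6 yeast cells/mL · Buffer or medium – YPD medium · Compound – single dose · Timing – 4 h static compound exposure, 37 °C, read 1 h post-reagent · Signal – adenylate kinase release luminescence · Read-out basis – lysis from increased AK signal · Benchmarks – Clomiphene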
PglD DTNB: inhibitors of Campylobacter jejuni PglD acetyltransferase; purified PglD enzyme, DTNB colorimetric CoA detection; inhibition, % at 12.5 µM; actives 0.098% (n = 360,000); AID 602405; in the data active = inhibition above about 16%, passing the limit was not always enough
miR122 inh: blocks miR-122 activity in Huh7 sensor cells; actives 0.3% (n = 340,000); AID 602342; Huh7 miR-122 Renilla luciferase sensor, 48 h; neutral wells = 0, positive control = 100; activation (reporter increase), % at 12.5 µM;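 active = mean replicate activation score at least 90 and every replicate individually at or above 90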;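 also: higher luciferase means less miR-122 activity so hits act as miR-122 inhibitors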
CAL PDZ FP-1: blocks peptide binding to human CAL PDZ domain; inhibition, % at 20 µM; Q9HD26; actives 0.02% (n = 330,000); purified CAL PDZ, TMR-peptide fluorescence polarization, 1 h;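 active = highest replicate inhibition of at least 40%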
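Material – purified CerCALP PDZ construct · Detection – FP readout, S and P plane fluorescence · Measure – percent inhibition from loss of millipolarization · Controls – unlabelled peptide for full inhibition, DMSO wells as neutral · Probe or stimulus – TMR-labelled reporter peptide T*-PRC34 bound in PDZ groove · Times – 1 h at RT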
CAL PDZ FP-2: blocks peptide binding to the human CAL PDZ domain; actives 0.92% (n = 300,000); inhibition, % at 24.9 µM; purified CAL PDZ, TMR-peptide fluorescence polarization, 1 h;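 active = mean inhibition of at least 30% with at least half of replicates also reaching 30%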
Numbers stand for hits; [ ] = remark or other dose.

Screening CC(C)(C(=O)Nc1nccs1)c1ccccc1 returned Cneo AK release inactive, PglD DTNB inactive, CAL PDZ FP-1 inactive and CAL PDZ FP-2 66.
Screening COc1ccc(NS(=O)(=O)c2ccc(NC(=S)NC(=O)C(C)C)cc2)cc1 returned Cneo AK release inactive, PglD DTNB inactive, miR122 inh inconclusive, CAL PDZ FP-1 inactive and CAL PDZ FP-2 inactive.
For C[C@H](CO)N1C[C@H](C)[C@H](CN(C)Cc2ccc(C(=O)Nc3ccccc3N)cc2)Oc2ccc(NC(=O)CCC(F)(F)F)cc2CC1=O the results were Cneo AK release inactive, PglD DTNB inactive and miR122 inh 98[16.7 µM].
`Cc1cccc(-c2nnc(SCC(=O)NC3CCCC3)o2)c1` gave Cneo AK release inactive, PglD DTNB inactive, miR122 inh inactive, CAL PDZ FP-1 inactive and CAL PDZ FP-2 86.
For COc1ccccc1C(=O)Nc1ccc2c(c1)C(=O)N(C)[C@@H]1CC[C@H](CC(=O)NCCc3ccncc3)O[C@@H]1CO2 the results were Cneo AK release inactive and PglD DTNB inactive.
C[C@H]1CN([C@@H](C)CO)C(=O)c2cccc(N(C)C)c2O[C@@H]1CN(C)Cc1ccc(Oc2ccccc2)cc1 was read as Cneo AK release inactive, PglD DTNB inactive and miR122 inh inactive.
FC(F)(F)c1cccc(Cc2noc(CN3CCSCC3)n2)c1 was read as CAL PDZ FP-1 inactive and CAL PDZ FP-2 inactive.
Screening CCn1ccnc1CN1CCc2c([nH]c3ccccc23)C1C(C)(C)C (stereo unspecified) returned miR122 inh inactive, CAL PDZ FP-1 inactive and CAL PDZ FP-2 80.
`COc1ccccc1OCCSc1nc2ccccc2n1CC(N)=O` gave Cneo AK release inactive, PglD DTNB inactive and CAL PDZ FP-2 58.8.
`CCCN(C)C[C@@H]1Oc2ncc(-c3cccc(C(=O)N(C)C)c3)cc2C(=O)N([C@@H](C)CO)C[C@H]1C` gave Cneo AK release inactive, PglD DTNB inactive and miR122 inh inactive.
`O=C(O)c1cccc(S(=O)(=O)NNc2ccccc2C(F)(F)F)c1` gave Cneo AK release inactive, PglD DTNB inactive, miR122 inh inactive, CAL PDZ FP-1 inactive and CAL PDZ FP-2 active.
Screening C[C@@H]1CN([C@@H](C)CO)C(=O)c2cccc(NC(=O)C3CCOCC3)c2O[C@@H]1CN(C)Cc1ccccc1 returned Cneo AK release inactive, PglD DTNB inactive and miR122 inh inactive.
O=C(Nc1ccc(Cl)cc1)N1C[C@@H]2[C@H](c3ccccc31)[C@@H](CO)N2C(=O)C1CC1 was read as Cneo AK release inactive, PglD DTNB inactive and miR122 inh inactive.
For C[C@H]1CN([C@@H](C)CO)C(=O)c2cc(NC(=O)CCN3CCOCC3)ccc2O[C@@H]1CN(C)Cc1ccc(C(=O)O)cc1 the results were Cneo AK release 103, PglD DTNB inactive and miR122 inh inactive.
For COC(=O)c1cc(OC)c(OC)cc1NC(=O)CN1C(=O)c2ccccc2C1=O the results were Cneo AK release inactive, PglD DTNB inactive, miR122 inh inactive, CAL PDZ FP-1 inactive and CAL PDZ FP-2 inactive.
CCC(C)c1ccc(NC(=S)N2CCN(c3ccccn3)CC2)cc1 (stereo unspecified) was read as Cneo AK release 105, PglD DTNB inactive, CAL PDZ FP-1 inactive and CAL PDZ FP-2 inactive.
Screening N#Cc1ccc(-n2nnc3ccccc3c2=O)c([N+](=O)[O-])c1 returned Cneo AK release inactive, PglD DTNB inactive, miR122 inh inactive and CAL PDZ FP-1 inactive.
COCN(C#N)c1nc(N(C)C)nc(N(C)C)n1 was read as CAL PDZ FP-1 inactive and CAL PDZ FP-2 97.
Screening O=C(c1ccccc1)C(O)(Cc1ccccc1)c1ccccc1 (stereo unspecified) returned Cneo AK release inactive, PglD DTNB inactive, miR122 inh 168, CAL PDZ FP-1 inactive and CAL PDZ FP-2 inactive.
`COc1c(Cl)cc(Br)c(OC)c1C(=O)NC(=O)Nc1nc(C)cc(C)n1` gave CAL PDZ FP-1 inactive and CAL PDZ FP-2 83.
`CN(/N=C/c1ccccc1Cl)c1ncc(Cl)cc1C(F)(F)F` gave Cneo AK release inactive, PglD DTNB inactive, miR122 inh inactive, CAL PDZ FP-1 inactive and CAL PDZ FP-2 44.
`CC(O)(C(=O)c1ccccc1)c1ccccc1` (stereo unspecified) gave Cneo AK release inactive, PglD DTNB inactive and miR122 inh inactive.
For C[C@@H]1CN([C@H](C)CO)C(=O)Cc2cc(NC(=O)CCC(F)(F)F)ccc2O[C@@H]1CN(C)S(=O)(=O)c1cccs1 the results were Cneo AK release inactive, PglD DTNB inactive and miR122 inh inactive.
For CNc1ccc(-c2ccccc2CO)cn1 the results were Cneo AK release inactive, PglD DTNB inactive and miR122 inh inactive.
Cc1sc2nc(COC(=O)c3cccc(OC(F)F)c3)[nH]c(=O)c2c1C was read as Cneo AK release inactive, PglD DTNB inactive, miR122 inh inactive, CAL PDZ FP-1 inactive and CAL PDZ FP-2 56.0.
O=C(NC[C@@H]1[C@H](c2ccccc2)[C@@H](CO)N1C(=O)Cc1cccnc1)C1CCC1 was read as Cneo AK release 84, PglD DTNB inactive and miR122 inh inactive.
O=C(Nc1ccccc1)N1CCc2ccccc2C1 was read as Cneo AK release inactive, PglD DTNB inactive, miR122 inh inactive, CAL PDZ FP-1 inactive and CAL PDZ FP-2 inactive.
Screening C[C@H]1CN([C@@H](C)CO)C(=O)c2cc(NC(=O)Nc3cccc4ccccc34)ccc2O[C@H]1CN(C)Cc1ccncc1 returned Cneo AK release inactive, PglD DTNB inactive and miR122 inh inactive.
`Cc1cccc(-c2nn(-c3ccccc3)cc2C(=O)Nc2cccc(S(=O)(=O)NC3=NCCC3)c2)c1` gave Cneo AK release inactive, PglD DTNB inactive, miR122 inh 151.6, CAL PDZ FP-1 inactive and CAL PDZ FP-2 inactive.
Screening C[C@@H]1CN([C@@H](C)CO)C(=O)c2cccc(NC(=O)NC3CCCCC3)c2O[C@@H]1CN(C)Cc1ccc(C(F)(F)F)cc1 returned Cneo AK release inactive, PglD DTNB inactive and miR122 inh inactive.
For C[C@H](CO)N1C[C@H](C)[C@@H](CN(C)C(=O)Nc2cccc3ccccc23)Oc2ccc(NC(=O)Nc3ccc(C(F)(F)F)cc3)cc2CC1=O the results were Cneo AK release inactive, PglD DTNB inactive and miR122 inh inactive.
C[C@H](CO)N1C[C@H](C)[C@H](CN(C)Cc2ccc(C(=O)Nc3ccccc3N)cc2)Oc2ccc(NC(=O)Nc3cccc4ccccc34)cc2CC1=O was read as Cneo AK release inactive, PglD DTNB inactive and miR122 inh 96[16.7 µM].
Screening CCN(CC)CCNS(=O)(=O)c1ccc(Cl)cc1 returned Cneo AK release inactive, PglD DTNB inactive, miR122 inh inactive, CAL PDZ FP-1 inactive and CAL PDZ FP-2 inactive.
For COc1ccccc1-c1cnc2c(c1)C(=O)N([C@H](C)CO)C[C@@H](C)[C@H](CN(C)Cc1cncnc1)O2 the results were Cneo AK release 82, PglD DTNB inactive and miR122 inh inactive.

Screening results deposited in PubChem BioAssay by Broad Institute.
